Calls of active or inactive are those of the source.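 The calls were made as follows: active = compounds leaving under half of the peptide-driven platelet calcium rise; inactive = the rest.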
Target: Proteinase-activated receptor 4 (Homo sapiens) (UniProt Q96RI0)
Assay: inhibition of PAR4-AP calcium signal – cell-based, single concentration, washed platelets, Fluo4 calcium (AID 652250)
Conditions: PAR4-AP calcium Fluo4 fluorescence, at 10 µM
Method in brief: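 Assay system: Fluo4-AM-loaded washed human platelets / Quantity: 10^8 platelets/mL / Detection: fluorescence at 480/540 nm, 1 s intervals / Also added: 80 µM PAR4-AP / Benchmarks: PAR4-AP-stimulated DMSO control (100%) / Replicates: triplicate wells / Read-out: peak minus basal RFU as % of per-donor DMSO control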

Proteinase-activated receptor 4 (Homo sapiens), sequence (Q96RI0 whole entry, looked up): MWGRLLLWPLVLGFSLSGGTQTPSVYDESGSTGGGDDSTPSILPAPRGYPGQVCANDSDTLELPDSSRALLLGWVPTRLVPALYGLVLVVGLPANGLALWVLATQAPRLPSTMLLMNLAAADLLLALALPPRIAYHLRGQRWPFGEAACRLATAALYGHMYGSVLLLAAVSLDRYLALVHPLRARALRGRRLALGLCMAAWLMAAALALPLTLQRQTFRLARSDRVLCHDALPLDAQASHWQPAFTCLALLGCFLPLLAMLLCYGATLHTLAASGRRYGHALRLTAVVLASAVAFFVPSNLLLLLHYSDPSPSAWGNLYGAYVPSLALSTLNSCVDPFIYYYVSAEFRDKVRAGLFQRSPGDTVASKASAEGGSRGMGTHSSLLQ

For `CC(=O)n1cc(-c2ccncc2)c2ccccc21`, the “% of max PAR4-AP calcium response” value was “inactive”.

Source: PubChem BioAssay AID652250 (Vanderbilt Specialized Chemistry Center, 2013)
